High-throughput results as filed in PubChem.
Compounds with a hit are over-represented: about 2.2% of the library has one in this group of screens.
CXCR6 inh: CXCR6 receptor inhibitors, primary screen, cell-based, beta-arrestin, luminescence, CHO-K1 PathHunter, 1536-well. 0.36% of 360,000 active. inhibition, % at 20 µM; in the data active means inhibition above about 34%, passing the limit was not always enough;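 further: antagonist mode with CXCL16 agonist at 10 nM final; 0% = 10 nM CXCL16 with DMSO and 100% = unstimulated wells without agonist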
APJ agonist: agonists of human apelin receptor APJ, primary screen, CHO-K1 cells, PathHunter beta-arrestin, luminescence. 0% DMSO wells, 100% apelin. activation, % at 20 µM. P35414. 0.11% of 330,000 active;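 active means activation more than six SD over the plate average, tested at 20 µM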;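 further: 0% = DMSO alone and 100% = apelin-13 at 10 nM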
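Test system: CHO-K1 APJ beta-arrestin complementation cell line | Compound: Single test compound dose, 20 µM final, 1% DMSO | Incubation: Compound 90 min 25 °C, reagent 1 h | Measured by: beta-gal luminescence | Read-out basis: APJ–arrestin association signal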
CCR6 antagonist: CCR6 receptor antagonists, primary screen, cell-based, CHO-K1, luminescence, beta-arrestin, uHTS. inhibition, % at 20 µM. C-C chemokine receptor type 6 (Homo sapiens), P51684. AID 493098, 2011. 0.49% of 340,000 active. CHO-K1 CCR6 PathHunter beta-arrestin, CCL20-stimulated;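 active means compounds whose inhibition of the agonist-driven luminescence signal at 20 µM reaches about 50%, limit read from the data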;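 further: cells stimulated with CCL20 at 14 nM final; plate controls were DMSO with CCL20 for no effect and DMSO without agonist for full effect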
Target sequence (P51684 whole entry, looked up): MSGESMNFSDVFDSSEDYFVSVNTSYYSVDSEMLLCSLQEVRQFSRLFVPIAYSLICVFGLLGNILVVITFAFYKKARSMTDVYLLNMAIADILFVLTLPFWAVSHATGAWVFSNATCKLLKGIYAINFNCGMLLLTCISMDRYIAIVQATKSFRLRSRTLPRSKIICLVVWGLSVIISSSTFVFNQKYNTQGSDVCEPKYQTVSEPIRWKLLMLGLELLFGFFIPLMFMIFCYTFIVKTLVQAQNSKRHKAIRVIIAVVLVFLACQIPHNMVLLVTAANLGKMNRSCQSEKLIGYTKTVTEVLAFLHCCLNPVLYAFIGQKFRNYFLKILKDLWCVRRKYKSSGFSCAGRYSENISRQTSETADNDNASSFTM
EBI2 block: EBI2 receptor antagonists, beta-arrestin recruitment, primary screen, cell-based, luminescence, 7a,25-OHC stimulation, uHTS. inhibition, % at 5 µM. 0.81% of 360,000 active. 7a,25-OHC stimulated. G-protein coupled receptor 183 (Homo sapiens), P32249; in the data active means inhibition above about 38%;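 further: enzyme fragment complementation signal reports receptor beta-arrestin coupling in cells; 0% = agonist plus DMSO wells and 100% = wells without agonist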
APJ antagonist: antagonists of human apelin receptor APJ, primary screen, CHO-K1 cells, beta-arrestin complementation, luminescence | P35414 | inhibition, % at 20 µM | 0.32% of 330,000 active;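 active means inhibition above about 40% at 20 µM, limit read from the data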;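 further: cells challenged with 10 nM apelin-13 agonist together with compound; plate controls were apelin-13 plus DMSO wells for no effect and DMSO wells lacking apelin-13 for full effect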
HTR2A ag: mouse Htr2a agonists via beta-arrestin recruitment, primary screen, cell-based, luminescence. 5-hydroxytryptamine receptor 2A (Mus musculus), P35363. CHO-K1 mHTR2A beta-arrestin complementation; percent of 30 µM serotonin response. AID 624169, 2012. 0.66% of 360,000 active. activation, % at 7.6 µM;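 active means activation above a run cutoff, the mean activation of all tested compounds plus 3 SD, cut at about 14% in these data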;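 further: 0% = plate median of compound wells and 100% = 30 µM serotonin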
EBI2 antag conf: EBI2 antagonist hit retest, beta-arrestin, confirmation, cell-based, single concentration, luminescence, 7a,25-OHC stimulation; shares compounds with EBI2 block; 7a,25-OHC antagonism; inhibition, % at 5 µM; 29% of 2,400 active;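 active means inhibition of at least 50%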
EBI2 ag: EBI2 agonist activity of antagonist hits, confirmation, counter-screen for EBI2 antagonist project, cell-based, single concentration, agonist mode, luminescence | AID 652000, 2013 | activation, % at 5 µM | 2,400 tested, under 10 active | shares compounds with EBI2 block | EBI2-expressing cells, 60 min; 0% vehicle, 100% 7α,25-dihydroxycholesterol control;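 active means activation of at least 50%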
bGal counter: E. coli beta-galactosidase enzyme inhibition, confirmation, counter-screen for EBI2 antagonist project, biochemical, luminescence, single concentration | shares compounds with EBI2 block | purified beta-galactosidase, luminescent Galacton Star, 15 min | 1% of 2,400 active | inhibition, % at 5 µM;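 active means replicate-average signal at least 3 plate SD below neutral wells, shown as high inhibition, flagging enzyme-inhibiting false positives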;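 further: 0% = DMSO wells with enzyme and 100% = wells lacking enzyme; higher means stronger loss of beta-gal luminescence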
An asterisk follows results filed as active.

C#CCN(C[C@@H]1[C@@H](OC(=O)NCc2ccccc2)[C@@H](OC(=O)NCc2ccccc2)CN(C(=O)OC(C)C)N1C(=O)OC(C)C)S(=O)(=O)c1ccc(C)cc1 was read as CXCR6 inh -6, EBI2 block 14 and HTR2A ag 0.
Cn1nc(C(C)(C)C)cc1C(=O)N1CCCCC1c1cc(C(=O)Nc2ccc3c(c2)OCO3)no1 (stereo not given) was read as CXCR6 inh -2, EBI2 block -3 and HTR2A ag -2.
Screening Cc1ccc(NC(=O)c2ccc(S(=O)(=O)N3CCC(C)CC3)cc2)cc1 returned CXCR6 inh -3, APJ agonist -1, CCR6 antagonist 6, EBI2 block 53*, APJ antagonist 9, HTR2A ag -7, EBI2 antag conf 12, EBI2 ag 2 and bGal counter 4.
For O=C1C=C(c2ccc(OC(F)(F)F)cc2)C[C@@H](c2ccc(Cl)cc2)C1 the results were CXCR6 inh -2, APJ agonist -4, CCR6 antagonist 19, EBI2 block 65*, APJ antagonist 12, HTR2A ag 0, EBI2 antag conf 36, EBI2 ag -1 and bGal counter -12.
CCCCc1ccc(NC(=O)CSc2nc(=O)n(CCN(CC)CC)c3c2CCCC3)cc1 was read as CXCR6 inh 8, APJ agonist 1, CCR6 antagonist 13, EBI2 block 51*, APJ antagonist 27, HTR2A ag -12, EBI2 antag conf 20, EBI2 ag 1 and bGal counter 3.
`O=C(O)c1ccc(-c2cccc(-c3nn4c(=O)cc(N5CCNCC5)nc4s3)c2)cc1` gave CXCR6 inh 0, EBI2 block -5 and HTR2A ag 0.
For Cc1ccc(Cn2c(=O)n(Cc3ccco3)c(=O)c3ccccc32)cc1 the results were CXCR6 inh 9, APJ agonist -4, CCR6 antagonist 29, EBI2 block 69*, APJ antagonist -22, HTR2A ag 4, EBI2 antag conf 26, EBI2 ag 1 and bGal counter 9.
COc1ccc(N(CC(=O)NCCSc2ccccc2)S(=O)(=O)c2ccccc2)c(OC)c1 was read as CXCR6 inh 0, APJ agonist 1, CCR6 antagonist 15, EBI2 block 45*, APJ antagonist -2, HTR2A ag -6, EBI2 antag conf 13, EBI2 ag 2 and bGal counter -12.
CC12CCC(O)CC1=CCC1C2CCC2(C)C3=NN=CC3CC12 (stereo not given) was read as CXCR6 inh -10, CCR6 antagonist -14, EBI2 block 0 and HTR2A ag 11.
For COc1ccc(C(=O)CC(=O)C(=O)Nc2cc(C)ccc2C)cc1 the results were CXCR6 inh 8, APJ agonist -2, CCR6 antagonist 11, EBI2 block -9, APJ antagonist 13 and HTR2A ag 0.
Screening CC1CC(C)CN(c2ncc3c(n2)CC(c2ccc(Cl)cc2)CC3=O)C1 (stereo not given) returned CXCR6 inh 15, APJ agonist -1, CCR6 antagonist 23, EBI2 block 57*, APJ antagonist 22, HTR2A ag 6, EBI2 antag conf 12, EBI2 ag -1 and bGal counter -17.
